Test results taken from ChEMBL document CHEMBL3352115, “Discovery of APD334: Design of a Clinical Stage Functional Antagonist of the Sphingosine-1-phosphate-1 Receptor” (ACS Med Chem Lett, 2014).
Active and inactive are the calls of the source. The rule behind the calls is not given here.

Columns and labels:
[1] = target: T1, Sphingosine 1-phosphate receptor 1 (Homo sapiens, UniProt P21453); assay: Agonist activity at human S1P1 receptor assessed as cAMP accumulation by HTRF assay; assay type: functional
T1 sequence (P21453 whole entry): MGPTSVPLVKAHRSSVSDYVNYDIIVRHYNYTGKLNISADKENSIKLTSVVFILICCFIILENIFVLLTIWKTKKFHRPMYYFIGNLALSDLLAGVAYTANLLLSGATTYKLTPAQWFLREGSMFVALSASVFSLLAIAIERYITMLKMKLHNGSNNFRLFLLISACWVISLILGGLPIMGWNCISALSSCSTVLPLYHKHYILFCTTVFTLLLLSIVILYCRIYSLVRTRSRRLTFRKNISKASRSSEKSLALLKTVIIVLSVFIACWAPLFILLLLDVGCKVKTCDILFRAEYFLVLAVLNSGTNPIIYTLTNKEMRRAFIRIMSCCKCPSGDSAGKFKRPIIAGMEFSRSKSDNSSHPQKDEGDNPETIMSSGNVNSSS
Summary of the method: (§1)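 HTRF cyclase (cAMP) functional assay at S1P1 of each species; EC50 taken as mean of three or more replicates; efficacy given as % agonism relative to S1P.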

[2] = target: T1, Sphingosine 1-phosphate receptor 1; assay: Agonist activity at human S1P1 receptor assessed as cAMP accumulation by HTRF assay relative to S1P; assay type: functional; summary of the method: as §1
[3] = Activation of Inward rectifier potassium channel in human atrial myocytes; assay type: cell-based; details: Cardiac atrium
Summary of the method: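 In vitro activation of the inward-rectifying potassium channel (IKACh) in human atrial myocytes, run alongside S1P as reference agonist; potency expressed as EC50.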

Rattus norvegicus [4] = assay: Reduction in ankle diameter in Lewis rat collagen-induced arthritis model at 1 mg/kg, po qd measured on day 17 (reference value: +/- inches); assay type: functional
Summary of the method: (§2)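 Female Lewis rats with collagen-induced arthritis, prophylactic daily oral dosing; ankle diameter (inches) and body weight recorded at day 17 end point; mean ± SEM.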

Mus musculus = assay: Reduction in disease severity in C57Bl/6 mouse experimental autoimmune encephalomyelitis model of multiple sclerosis at 1 mg/kg dosed once daily beginning on day 18 and continued to day 37; assay type: functional, organism-based; set-up: dose 1 mg/kg
Summary of the method: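 Female C57Bl/6 mice with MOG35–55-induced EAE; once-daily treatment started day 18 after severe disease onset and continued to day 37; vehicle 0.5% methylcellulose; clinical scoring.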

Rattus norvegicus [5] = assay: Induction of body weight regain in Lewis rat collagen-induced arthritis model at 1 mg/kg, po qd measured on day 17 (reference value: 160.3 +/- 2.3 g); assay type: functional
Rattus norvegicus [6] = assay: Reduction in ankle diameter in Lewis rat collagen-induced arthritis model at 0.075 mg/kg, po qd measured on day 17 (reference value: +/- inches); assay type: functional; summary of the method: as §2
Rattus norvegicus [7] = assay: Induction of body weight regain in Lewis rat collagen-induced arthritis model at 0.075 mg/kg, po qd measured on day 17 (reference value: 160.3 +/- 2.3 g); assay type: functional
[8] = Half life in rat liver microsomes; assay type: ADME
Summary of the method: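 Stability on incubation with liver microsomes of each species; half-life reported.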

Row | EC50 [1] [nM] | Emax [2] [%] | SMILES | also measured
1 | 1.7 | 109 | N#Cc1cc(COc2ccc3[nH]c4c(c3c2)CCC4CC(=O)O)ccc1OC(F)(F)F (racemic) | –
2 | 0.44 | 103 | CC(C)Cc1ccc(COc2ccc3[nH]c4c(c3c2)CCC4CC(=O)O)cc1C(F)(F)F (racemic) | –
3 | 141 | 104 | N#Cc1ccc(COc2ccc3[nH]c4c(c3c2)CCC4CC(=O)O)cc1C(F)(F)F (racemic) | –
4 | 0.49 | 107 | CCCc1ccc(COc2ccc3[nH]c4c(c3c2)CCC4CC(=O)O)cc1C(F)(F)F (racemic) | –
5 | 159 | 117 | O=C(O)CC1CCc2c1[nH]c1ccc(OCc3ccc(Cl)c(C(F)(F)F)c3)cc21 (racemic) | –
6 | – | 90 | N#Cc1cc(COc2ccc3[nH]c4c(c3c2)CCC4CC(=O)O)cc(OC(F)(F)F)c1 (racemic) | –
7 | 0.077 | 96 | O=C(O)CC1CCc2c1[nH]c1ccc(OCc3ccc(C4CCCCC4)c(C(F)(F)F)c3)cc21 (racemic) | –
8 | 55.8 | 112 | CC(C)(C)Cc1ccc(COc2ccc3[nH]c4c(c3c2)CCC4CC(=O)O)cc1C(F)(F)F (racemic) | –
9 | 3.68 | 118 | O=C(O)CC1CCc2c1[nH]c1ccc(OCc3ccc(C4CC4)c(C(F)(F)F)c3)cc21 (racemic) | –
10 | – | – | CCCCCCCCc1ccc(CCC(N)(CO)CO)cc1 [FINGOLIMOD] | Activity (Rattus norvegicus [4]): 0.2694 inches; Activity (Mus musculus): Active; Activity (Rattus norvegicus [5]): 181.9 g
11 | – | 98 | O=C(O)CC1CCc2c1[nH]c1ccc(OCc3cc(C(F)(F)F)cc(C(F)(F)F)c3)cc21 (racemic) | –
12 | 120 | 136 | COc1ccc(COc2ccc3[nH]c4c(c3c2)CCC4CC(=O)O)cc1C#N (racemic) | –
13 | 0.45 | 109 | O=C(O)CC1CCc2c1[nH]c1ccc(OCc3ccc(C4CCC4)c(C(F)(F)F)c3)cc21 (racemic) | –
14 | – | – | CN(Cc1cnc2nc(N)nc(N)c2n1)c1ccc(C(=O)N[C@@H](CCC(=O)O)C(=O)O)cc1 [METHOTREXATE] | Activity (Rattus norvegicus [6]): 0.2795 inches; Activity (Rattus norvegicus [7]): 181.7 g
15 | 4.58 | 111 | O=C(O)CC1CCc2c1[nH]c1ccc(OCc3ccc(CC4CCCCC4)c(C(F)(F)F)c3)cc21 (racemic) | –
16 | 0.087 | 98 | N#Cc1cc(COc2ccc3[nH]c4c(c3c2)CCC4CC(=O)O)ccc1C1CCCCC1 (racemic) | –

Row | SMILES | EC50 [1] [nM] | Emax [2] [%] | also measured
17 | CCCCCCCCCCCCC/C=C/[C@@H](O)[C@@H](N)COP(=O)(O)O | 0.062 | – | EC50 [3]: 2.1 nM
18 | O=C(O)CC1CCc2c1[nH]c1ccc(OCc3ccc(C4CCCC4)c(C(F)(F)F)c3)cc21 (racemic) | 0.073 | 104 | –
19 | O=C(O)C[C@@H]1CCc2c1[nH]c1ccc(OCc3ccc(C4CCCC4)c(C(F)(F)F)c3)cc21 | 0.09 | 103 | half-life [8]: 9 min
